The source of these data is ChEMBL document CHEMBL1137448, “Structure-activity studies on diphenylpyrazine derivatives: a novel class of prostacyclin receptor agonists” (Bioorg Med Chem, 2007).

Molecules are shown by their SMILES.

By AUC is commonly meant the area under the concentration-time curve, a measure of exposure. For orientation: half-life means the time needed for the level to fall by half in the phase considered. As usually defined, the Tmax is the time from dosing to the highest level. As usually defined, the Cmax is the maximum level reached in the sampled fluid or tissue. In general, IC50 refers to the concentration at which inhibition is half-maximal.

Data set [1] in a line: AUC in Sprague-Dawley rat at 10 mg/kg, po. The format is ADME, organism-based. The arrangement: dose 10 mg/kg, route oral. The following applies: plasma. In outline:
(§1)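 Compound given iv or po to non-fasted groups of three animals (acclimatized ≥1 week rats, ≥3 weeks dogs; fed standard diets, 21–25 °C). Venous blood at predose, 5, 15, 30 min, 1, 2, 4, 6, 8, 10, 24 h into heparinized tubes; plasma by centrifugation (3000 rpm, 15 min, 4 °C); drug measured by LC-MS (APCI or ESI positive, SIM/SRM). Values mean ± SD, n = 3.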

Data set [2] is described as follows: AUC in Sprague-Dawley rat at 3 mg/kg, iv. The format is ADME, organism-based. The arrangement: dose 3 mg/kg, route intravenous. The following applies: plasma. Summed up:
as §1

Data set [3] can be described thus: Half life in cynomolgus monkey at 1 mg/kg, po. The format is ADME, organism-based, Macaca fascicularis. Also noted: dose 1 mg/kg, route oral. The settings on record: in vivo. In outline:
(§2)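 Compound given iv or orally to non-fasted animals, groups of three; dogs and monkeys acclimatised over 3 weeks at 21–25 °C, 45–65% humidity. Venous blood drawn into heparinised tubes before dosing and at 5, 15, 30 min and 1, 2, 4, 6, 8, 10, 24 h; plasma by centrifugation (3000 rpm, 15 min, 4 °C), drug quantified by HPLC-MS in SIM or SRM mode; mean ± SD, n = 3.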

Data set [4] in a line: Tmax in Beagle dog at 3 mg/kg, po. Also noted: dose 3 mg/kg, route oral. The format is ADME, organism-based, Canis lupus familiaris. The settings on record: in vivo. In outline:
(§3)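 Animals were acclimatized (rats >1 week, dogs and monkeys >3 weeks) at 21–25 °C and 45–65% humidity, and were not fasted. Dosing was iv or oral to groups of three. Venous blood was sampled predose and at 5, 15 and 30 min and 1–24 h into heparin. Plasma was spun at 3000 rpm for 15 min at 4 °C and analysed by LC-MS (APCI/ESI positive, SIM/SRM). Values are mean ± SD, n=3.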

The nature of data set [5]: Cmax in Sprague-Dawley rat at 10 mg/kg, po. The format is ADME, organism-based. Also noted: dose 10 mg/kg, route oral. The following applies: in vivo. In outline:
as §3

The next data set deals with Plasma. The experiment in a line: Inhibition of ADP-induced platelet aggregation in human platelet rich plasma.
A short description of data set [6]: Half life in Beagle dog at 3 mg/kg, po. The format is ADME, organism-based, Canis lupus familiaris. The arrangement: dose 3 mg/kg, route oral. The following applies: in vivo. Summed up: as §3
A short description of data set [7]: AUC in Beagle dog at 3 mg/kg, po. The arrangement: dose 3 mg/kg, route oral. The settings on record: plasma. The format is ADME, organism-based, Canis lupus familiaris. Summed up:
as §1

Data set [8] in a line: Half life in Sprague-Dawley rat at 3 mg/kg, iv. The settings on record: in vivo. The format is ADME, organism-based. Also noted: dose 3 mg/kg, route intravenous. Summed up:
as §3

Data set [9] can be described thus: Half life in Sprague-Dawley rat at 10 mg/kg, po. The format is ADME, organism-based. The arrangement: dose 10 mg/kg, route oral. The following applies: in vivo. In outline:
as §3

Data set [10] is described as follows: Half life in Beagle dog at 1 mg/kg, iv. The format is ADME, organism-based, Canis lupus familiaris. Also noted: dose 1 mg/kg, route intravenous. The settings on record: in vivo. Summed up: as §2
A short description of data set [11]: Oral bioavailability in Sprague-Dawley rat at 10 mg/kg. The format is ADME, organism-based. The settings on record: in vivo. In outline: as §3
Data set [12] in a line: Tmax in cynomolgus monkey at 1 mg/kg, po. Also noted: dose 1 mg/kg, route oral. The following applies: in vivo. The format is ADME, organism-based, Macaca fascicularis. Summed up: as §2
The nature of data set [13]: AUC in cynomolgus monkey at 1 mg/kg, po. The settings on record: plasma. Also noted: dose 1 mg/kg, route oral. The format is ADME, organism-based, Macaca fascicularis. Summed up:
as §3

A short description of data set [14]: AUC in Beagle dog at 1 mg/kg, iv. The format is ADME, organism-based, Canis lupus familiaris. Also noted: dose 1 mg/kg, route intravenous. The settings on record: plasma. Summed up: as §1
The nature of data set [15]: Tmax in Sprague-Dawley rat at 10 mg/kg, po. The format is ADME, organism-based. The arrangement: dose 10 mg/kg, route oral. The following applies: in vivo. In outline: as §3
Data set [16] is described as follows: Oral bioavailability in Beagle dog at 3 mg/kg. The format is ADME, organism-based, Canis lupus familiaris. The settings on record: in vivo. Summed up: as §3
The nature of data set [17]: Cmax in cynomolgus monkey at 1 mg/kg, po. The format is ADME, organism-based, Macaca fascicularis. The arrangement: dose 1 mg/kg, route oral. The settings on record: in vivo. Summed up:
as §2

A short description of data set [18]: Cmax in Beagle dog at 3 mg/kg, po. The format is ADME, organism-based, Canis lupus familiaris. The arrangement: dose 3 mg/kg, route oral. The following applies: in vivo. Summed up:
as §3

In the case of `CC(C)N(CCCCOCC(=O)O)c1cnc(-c2ccccc2)c(-c2ccccc2)n1`, the AUC in [1] worked out at 17700 ng·h/mL; in data set [2], 5200 ng·h/mL; in data set [7], 176000 ng·h/mL; in data set [13], 650 ng·h/mL; in data set [14] it was 72500 ng·h/mL. The half-life in data set [3] is 5.6 h; in [6], 6.2 h; in data set [8] it was 4.9 h; in [9], 3.6 h; in [10], 5.9 h. The Tmax in [4] came to 0.8 h; in data set [12], 2.3 h; in data set [15] it was 0.8 h. Moreover, the Cmax in data set [5] came to 1900 ng/mL; in [17] it was 110 ng/mL; in data set [18], 14900 ng/mL. In the data set on Plasma, this molecule yielded an IC50 of 200 nM. In addition, the bioavailability in data set [11] was 102%; in data set [16], 80%.
In turn, `CN(CCc1cccc(OCC(=O)O)c1)c1cnc(-c2ccccc2)c(-c2ccccc2)n1` came in with an IC50 in the data set on Plasma of 2000 nM.
In turn, `CC#CCC(C)[C@H](O)/C=C/[C@@H]1[C@H]2c3cccc(CCCC(=O)O)c3O[C@H]2C[C@H]1O` (stereo partly drawn) [BERAPROST SODIUM] gave an IC50 with Plasma of 17 nM.
The molecule `CC#CCC(C)[C@H](O)/C=C/[C@@H]1[C@H]2C/C(=C/CCCC(=O)O)C[C@H]2C[C@H]1O` (stereo partly drawn) [ILOPROST] registered an IC50 with Plasma of 5 nM.
The same measure, in the same setting: the same measure for `CC(C)N(CCCCOCC(=O)NS(C)(=O)=O)c1cnc(-c2ccccc2)c(-c2ccccc2)n1` [SELEXIPAG]: 6400 nM.
